Active and inactive are the calls of the source.
Tests used:
Leishmania donovani [1] = test: Antimicrobial activity against wild type Leishmania donovani AG83 transfected with drug-resistant Leishmania donovani LdDR50 topoisomerase 1 F270L, K430N mutant in large subunit assessed as inhibition of parasite growth at 20 uM after 24 hrs by MTT assay; type: functional; details: AG83, 24 h
Method in brief: (§1)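 WT promastigotes transfected by electroporation with mutant large-subunit (pXG-HYG, hygromycin selection) and/or small-subunit (pXG-GFP2+, G418 selection) topoisomerase I genes. Grown with DIM 1–20 μM for 24 h; MTT read-out, growth as % of optical density of untreated WT parasites.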

Leishmania donovani [2] = test: Antimicrobial activity against wild type Leishmania donovani AG83 transfected with drug-resistant Leishmania donovani LdDR50 topoisomerase 1 K430N mutant in large subunit and wild type small subunit assessed as inhibition of parasite growth at 20 uM after 24 hrs by MTT assay; type: functional; details: AG83, 24 h; method in brief: as §1
Leishmania donovani [3] = test: Antimicrobial activity against wild type Leishmania donovani AG83 transfected with drug-resistant Leishmania donovani LdDR50 topoisomerase 1 wild type large subunit and N184S mutant in small subunit assessed as inhibition of parasite growth at 20 uM after 24 hrs by MTT assay; type: functional; details: AG83, 24 h; method in brief: as §1
Leishmania donovani [4] = test: Inhibition of recombinant wild type Leishmania donovani AG83 topoisomerase 1b-mediated relaxation of supercoiled pBluescript SK(+) DNA at 10 uM after 30 mins using ethidium bromide staining
Method in brief: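 Recombinant L and S subunits (E. coli, Ni-NTA then phosphocellulose) were reconstituted at a 1:1 molar ratio and dialysed 12 h at 4°C in 50 mM K-phosphate pH 7.5. Enzyme (30 fmol) acted on 90 fmol supercoiled pBS SK(+) for 30 min at 37°C, with DIM or 4% DMSO. Products ran on 1% agarose with ethidium bromide (0.5 μg/ml), and the supercoiled band was quantified.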

Leishmania donovani [5] = test: Inhibition of recombinant drug-resistant Leishmania donovani LdDR50 topoisomerase 1b large subunit K430N mutant and small subunit N184S mutant-mediated relaxation of supercoiled pBluescript SK(+) DNA at up to 50 uM after 30 mins using ethidium bromide staining
Method in brief: (§2)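 Reconstituted recombinant enzyme (30 fmol) with 90 fmol supercoiled pBluescript SK(+) DNA (3:1 DNA:enzyme), 30 min at 37°C with DIM (1–50 μM for fully mutant enzyme; 10 μM for single-site mutants); 4% DMSO vehicle control. Products on 1% agarose, ethidium bromide (0.5 μg/ml) stained; supercoiled monomer band quantified.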

[6] = test system: T1, Leishmania donovani [N184S]; test: Inhibition of recombinant drug-resistant Leishmania donovani LdDR50 topoisomerase 1b wild type large subunit and small subunit N184S mutant-mediated relaxation of supercoiled pBluescript SK(+) DNA at up to 50 uM after 30 mins using ethidium bromide staining; method in brief: as §2
T1 sequence (whole entry): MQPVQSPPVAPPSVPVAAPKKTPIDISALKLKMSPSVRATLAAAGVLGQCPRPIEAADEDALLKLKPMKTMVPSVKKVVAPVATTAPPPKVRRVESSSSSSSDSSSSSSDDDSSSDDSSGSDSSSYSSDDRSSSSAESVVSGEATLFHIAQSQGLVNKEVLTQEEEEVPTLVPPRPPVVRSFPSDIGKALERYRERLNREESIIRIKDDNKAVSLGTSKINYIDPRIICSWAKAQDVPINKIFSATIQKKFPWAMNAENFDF

Leishmania donovani [7] = test: Inhibition of recombinant Leishmania donovani AG83 topoisomerase 1b-mediated religation of 14-mer/25-mer suicide DNA substrate at 20 uM after […] by PAGE analysis
Method in brief: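 For cleavage, the 5′-32P 14-mer/25-mer suicide substrate (5 nM) was incubated with 0.15 μM reconstituted enzyme at 23°C, with or without 20 μM DIM. Complexes were shifted to 30°C for 2 min. A 300-fold excess of 11-mer acceptor was added for 30, 60 and 120 s. Samples were stopped with 1% SDS, trypsinised, and run on a sequencing gel to read the 23-mer religated product.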

Leishmania donovani [8] = test: Ratio of KD for drug-resistant Leishmania donovani LdDR50 topoisomerase 1b to KD for wild type Leishmania donovani AG83 topoisomerase 1b
[9] = Binding affinity to recombinant drug-resistant Leishmania donovani LdDR50 topoisomerase 1b large subunit F270L, K430N mutant and small subunit N184S mutant after 24 hrs by equilibrium dialysis method
Method in brief: (§3)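 Recombinant His-tagged subunits expressed in E. coli BL21(DE3) pLysS, purified on Ni-NTA then phosphocellulose, reconstituted 1:1. Enzyme 200 μM with DIM 1–20 μM in 20 mM Tris-HCl pH 7.5, 50 mM NaCl, 10 mM MgCl2 for 30 min at 37°C, then dialysed (12–14 kDa cutoff) 24 h at 25°C. Free DIM measured by absorbance (ε 6.6 × 10^4 M−1); KD from saturation plot.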

DNA topoisomerase I = DNA topoisomerase I (Leishmania donovani (strain BPK282A1), UniProt E9BRC0, F270L/K430N); test: Binding affinity to recombinant drug-resistant Leishmania donovani LdDR50 topoisomerase 1b large subunit F270L, K430N mutant after 24 hrs by equilibrium dialysis method; method in brief: as §3
[10] = Binding affinity to Leishmania donovani small subunit of topoisomerase 1b

Question: Which results are given for `c1ccc2c(Cc3c[nH]c4ccccc34)c[nH]c2c1` [ARUNDINE]?
Answer: inhibition at 20 µM (Leishmania donovani [1]): 34%; inhibition at 20 µM (Leishmania donovani [2]): 94%; inhibition at 20 µM (Leishmania donovani [3]): 91%; inhibition (Leishmania donovani [4]): Active; inhibition (Leishmania donovani [5]): Active; inhibition [6]: Active; inhibition (Leishmania donovani [7]): Active; Ratio (Leishmania donovani [8]): 25000; Kd [9]: 240 µM; Kd (DNA topoisomerase I): 760 µM; Kd [10]: 0.05 µM
